# Measured values published in paper PMC12078793 (Nature Communications, 2025).
# Columns and labels:
# [1] = Blood PTH analog concentrations; assay type: in vivo; details: female, CD-1, mouse, serum, sc, 10 nmol/kg
# pHL2-hPTH1R = target: T1, pHL2-hPTH1R (Homo sapiens, UniProt Q03431); assay: Receptor internalization in GPG-10 cells; assay type: cell-based; details: 1x10-8 to 1x10-5 M, fluorescence ratio 485/405, n = 3
# T1 sequence (Q03431 106-593 limits assumed): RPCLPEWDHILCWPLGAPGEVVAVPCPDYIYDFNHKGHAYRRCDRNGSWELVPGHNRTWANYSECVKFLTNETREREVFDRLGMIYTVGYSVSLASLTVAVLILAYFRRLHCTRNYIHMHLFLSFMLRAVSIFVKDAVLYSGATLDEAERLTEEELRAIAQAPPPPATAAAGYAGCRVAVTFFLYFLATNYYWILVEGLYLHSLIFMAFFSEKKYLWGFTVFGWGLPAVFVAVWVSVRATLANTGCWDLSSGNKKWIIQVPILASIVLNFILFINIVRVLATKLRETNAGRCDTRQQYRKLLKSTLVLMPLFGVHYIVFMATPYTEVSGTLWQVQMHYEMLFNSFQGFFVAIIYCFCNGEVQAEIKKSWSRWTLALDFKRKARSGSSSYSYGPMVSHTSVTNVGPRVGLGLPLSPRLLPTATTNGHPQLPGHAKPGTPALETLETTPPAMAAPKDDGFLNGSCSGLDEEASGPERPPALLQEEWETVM
# In short: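 Assay used HEK293 cells stably expressing glosensor plus hPTH1R with pHluorin2 inserted in the ECD E2 region. Confluent monolayers were rinsed with HBSS (0.1% BSA, 10 mM HEPES, pH 7.4), and baseline was recorded for 10 min: 535 nm emission with alternating 485/405 nm excitation at 1-min cycles. Ligand was then added and reading continued for 90 min. The AUC of the 485/405 ratio vs time was taken at each concentration.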
# [2] = target: bovine serum albumin (bovine) (UniProt P02769); assay: BLI
# bovine serum albumin (bovine), sequence (P02769 25-607): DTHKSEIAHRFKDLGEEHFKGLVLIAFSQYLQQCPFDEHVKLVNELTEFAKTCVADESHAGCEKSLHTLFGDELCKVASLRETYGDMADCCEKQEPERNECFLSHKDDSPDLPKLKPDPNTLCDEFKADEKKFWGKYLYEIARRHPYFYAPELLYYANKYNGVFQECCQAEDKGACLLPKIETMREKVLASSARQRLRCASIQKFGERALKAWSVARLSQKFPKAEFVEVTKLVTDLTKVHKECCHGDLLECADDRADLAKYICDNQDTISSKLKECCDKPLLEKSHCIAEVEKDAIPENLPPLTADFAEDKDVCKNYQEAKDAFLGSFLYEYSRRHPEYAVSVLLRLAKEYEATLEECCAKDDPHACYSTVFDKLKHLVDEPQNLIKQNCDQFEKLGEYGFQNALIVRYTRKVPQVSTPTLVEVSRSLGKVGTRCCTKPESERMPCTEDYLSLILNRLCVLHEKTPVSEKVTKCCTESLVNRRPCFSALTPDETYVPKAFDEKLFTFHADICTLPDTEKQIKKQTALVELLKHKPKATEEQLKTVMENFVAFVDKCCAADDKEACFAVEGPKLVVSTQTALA
compound,measurement,setting,value
CC[C@H](C)[C@H](NC(=O)[C@H](CCC(=O)O)NC(=O)[C@H](CO)NC(=O)[C@@H](NC(=O)[C@@H](N)CO)C(C)C)C(=O)N[C@@H](CCC(N)=O)C(=O)N[C@@H](CC(C)C)C(=O)N[C@@H](CCSC)C(=O)N[C@@H](Cc1cnc[nH]1)C(=O)N[C@@H](CC(N)=O)C(=O)N[C@@H](CC(C)C)C(=O)NCC(=O)N[C@@H](CCCCN)C(=O)N[C@@H](Cc1cnc[nH]1)C(=O)N[C@@H](CC(C)C)C(=O)N[C@@H](CC(N)=O)C(=O)N[C@@H](CO)C(=O)N[C@@H](CCSC)C(=O)N[C@@H](CCC(=O)O)C(=O)N[C@@H](CCCNC(=N)N)C(=O)N[C@H](C(=O)N[C@@H](CCC(=O)O)C(=O)N[C@@H](Cc1c[nH]c2ccccc12)C(=O)N[C@@H](CC(C)C)C(=O)N[C@@H](CCCNC(=N)N)C(=O)N[C@@H](CCCCN)C(=O)N[C@@H](CCCCN)C(=O)N[C@@H](CC(C)C)C(=O)N[C@@H](CCC(N)=O)C(=O)N[C@@H](CC(=O)O)C(=O)N[C@H](C(=O)N[C@@H](Cc1cnc[nH]1)C(=O)N[C@@H](CC(N)=O)C(=O)N[C@@H](Cc1ccccc1)C(N)=O)C(C)C)C(C)C [PTH(1-34)],half-life,[1],18 min
"L11,dW12,W23,Y36-PTHrP(7-36)",PHL2-PTH1R internalization into acidic compartments,pHL2-hPTH1R,did not induce internalization
Palm-M-PTH(1-14) (peptide),fold lower estimated KD than the non-lipidated counterpart M-PTH(1-14),[2],> 3 fold
